# Screening data deposited in PubChem BioAssay by several laboratories.
# STAT1 act – STAT1 signaling activators, primary screen, cell-based, HTS, luciferase reporter. activation (% of control), % at 5.5 µM. 200,000 compounds, 2.6% hits. NIH 3T3 STAT1-luciferase reporter, IFN-gamma, luminescence; 100% = IFN-gamma alone, no compound. AID 932, 2007;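 active means activation above the screen-wide mean activation plus 3 SD, cut at about 130% in these data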;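 further: raw ratio to IFN-gamma control signal so 100% means no change and 0% no light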
# Cl transport mod – KCC2 cotransporter modulators, thallium flux, primary screen, cell-based, HEK293 KCC2, FluoZin-2 fluorescence, MLSMR | Solute carrier family 12 member 5 (Homo sapiens), Q9H2X9 | KCC2 cells, thallium flux FluoZin-2 fluorescence | B-score of Tl+ flux slope (higher = more flux/activation; lower = inhibition) at 10 µM | 190,000 compounds, 2.2% hits | AID 1456, 2008;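 active means thallium flux slope and its plate-corrected score both differing from the plate sample mean at a set confidence after two filtering rounds, in either direction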;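 further: slope of fluorescence scaled to starting intensity during 10 to 20 s after thallium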
# STAT3 activator – IL-6 driven STAT3 reporter potentiators, primary screen, U3A cells, luciferase, luminescence, MLSCN library. activation (% of control), % at 5.6 µM. IL-6 STAT3-luciferase reporter; 100% = signal with IL-6 EC80 alone. 190,000 compounds, 0.91% hits;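 active means activation above the screen-wide mean of compound activation plus 3 SD, cut at about 130% in these data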;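 further: 0% = background luminescence of wells with medium and substrate only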
#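 system = STAT3-luciferase reporter U3A cells | reagent = IL-6 stimulus at 33 ng/mL final | timing = 1 h compound pre-exposure, 6 h IL-6 stimulation, 37 °C | measured by = luminescence | evaluation = % activation versus median of IL-6-stimulated wells | control set = IL-6-only wells as 100% reference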
# HSV augment – enhancers of HSV replication in host cells, fold increase, host cell viability; maximum fold increase; HSV replication augmentation in cells; 220,000 compounds, 0.005% hits; in the data active means maximum fold increase above about 1.5; tested in PC3 cells
# STAT3 inh-1 – IL-6 driven STAT3 reporter inhibitors, primary screen, U3A cells, luciferase, luminescence, MLSCN library | 190,000 compounds, 0.89% hits | inhibition, % at 5.5 µM | IL-6 STAT3-luciferase reporter; host cell line lacks STAT1;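 active means inhibition above the mean inhibition across all screened compounds plus 3 SD, cut at about 44% in these data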;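 further: 0% = DMSO only wells and 100% = 100 µM nifuroxazide control wells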
# STAT1 inh – STAT1 signaling inhibitors, primary screen, cell-based, HTS, luciferase reporter | NIH 3T3 STAT1-luciferase reporter, IFN-gamma, luminescence | inhibition, % at 5.5 µM | 200,000 compounds, 0.35% hits | AID 920, 2007;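 active means inhibition above a set limit, the mean inhibition across all tested compounds plus 3 SD, cut at about 34% in these data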;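 further: 0% = IFN-gamma with DMSO and 100% = IFN-gamma with 300 µM nifuroxazide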
# STAT3 inh-2 – STAT3 reporter inhibitors, retest of hits, confirmation, U3A cells, luciferase, luminescence; shares compounds with STAT3 inh-1; IL-6 STAT3 luciferase reporter; cell line lacks STAT1; inhibition, % at 5.7 µM; 1,200 compounds, 45% hits; AID 1265, 2008;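 active means inhibition above the hit cutoff computed for the primary STAT3 screen, cut at about 44% in these data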;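 further: 0% = IL-6 plus DMSO and 100% = IL-6 plus nifuroxazide control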
# NFkB inh STAT3ct – NF-kB reporter inhibitors in human cells, confirmation, counter-screen for STAT3 inhibitor project, cell-based, HEK293T, luciferase, TNF-alpha stimulus. 1,200 compounds, 36% hits. shares compounds with STAT3 inh-1. inhibition, % at 5.7 µM. TNF-alpha induced;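 active means inhibition above the mean of solvent-only control wells plus 3 SD, cutoff set per campaign, cut at about 13% in these data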;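 further: 0% = TNF-alpha with DMSO and 100% = TNF-alpha with MG high control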
# STAT1 inh 2 – STAT1 reporter inhibitors, IFN-gamma induced, confirmation, counter-screen for STAT3 inhibitor project, cell-based, NIH 3T3, luciferase luminescence. shares compounds with STAT3 inh-1. NIH 3T3 STAT1-luciferase reporter. inhibition, % at 5.7 µM. 1,200 compounds, 27% hits;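 active means inhibition above the mean plus 3 SD of solvent-only control wells, limit set per screening run, cut at about 16% in these data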;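 further: 0% = DMSO with IFN-gamma and 100% = nifuroxazide control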
# Active calls of the source: *; i = inactive; · = not tested or not shown. An excerpt weighted towards active compounds, which were near 5.5% of everything screened.
SMILES,STAT1 act,Cl transport mod,STAT3 activator,HSV augment,STAT3 inh-1,STAT1 inh,STAT3 inh-2,NFkB inh STAT3ct,STAT1 inh 2
O=C(C1=C(O)/C(=C/c2ccc(O)cc2)CCC1)C(F)(F)F,109.0,-1.29,97.4,i,5.2,-10.2,·,·,·
Cc1nc(NCCNC(=O)c2ccco2)c2c(C)c(C)sc2n1,94.1,0.796,93.2,i,13.4,6.5,·,·,·
COCCn1c(C)cc(C(=O)COC(=O)c2ccc(Br)o2)c1C,106.3,-0.055,104.6,i,-1.5,-7.2,·,·,·
COc1cccc(NC(=O)Nc2nccc(C)n2)c1,69.0,0.7,41.8,i,70.7*,33.2,37.1,2.6,-58.1
CN1CCN(CCCNC(=S)Nc2ccc(F)c(Cl)c2)CC1,95.7,-0.114,94.7,i,6.4,4.7,·,·,·
COc1ccc(N(C(=O)CCl)C(C(=O)NCCc2ccccc2)c2cccs2)cc1Cl (stereo unspecified),82.9,-0.375,23.0,i,90.9*,18.9,103.9*,2.3,20.1*
O=[N+]([O-])c1ccc(Sc2n[nH]c(-c3ccc(Cl)cc3Cl)n2)nc1,102.9,·,100.2,i,3.2,-3.3,·,·,·
CC(=O)c1cnc2c(-c3ccc(Cl)cc3)c(C)nn2c1C,102.1,-0.0197,88.5,i,15.8,-3.4,·,·,·
O=C(Nc1ccc(-c2nc3cccnc3s2)cc1)C1CCCO1 (stereo unspecified),78.7,0.0246,27.4,·,84.3*,23.4,66.0*,16.2*,-13.8
Cc1ccc2cc3c(N)c(C(=O)N4CC(=O)Nc5ccccc54)sc3nc2c1,100.1,-1.81,132.7,·,-40.1,-0.1,·,·,·
CCC(C)NC(=S)Nc1ccc(C(=O)OC)cc1 (stereo unspecified),88.4,-0.851,55.6,i,55.1*,13.1,52.7*,10.8,5.7
CCN1/C(=C/c2sc(-c3ccccc3C)c[n+]2C)Sc2ccccc21,71.2,-1.34,21.4,i,91.4*,29.9,93.5*,53.8*,31.6*
CC(C)N(C(=O)CSc1ncnc2sc(-c3ccccc3)cc12)C(C)C,96.5,7.06*,106.2,i,-2.6,3.8,·,·,·
COc1ccccc1NC(=O)Nc1ccc2c(c1)OCCO2,133.1*,-0.34,103.4,i,-0.9,-31.8,·,·,·
CCCCC(CCC(=O)O)(C(=O)OCC)c1csc(Nc2ccc(OCC)cc2)n1 (stereo unspecified),·,-4.11,·,i,·,·,·,·,·
C/C(=N\OC(=O)c1ccc(Br)cc1)c1ccccn1,105.3,-0.819,111.9,i,-14.2,-5.9,·,·,·
CCOC(=O)c1c(C)n(CCNC(C)=O)c2ccc(O)cc12,100.0,0.451,103.4,i,-3.8,0.0,·,·,·
Cc1ccc(CC(=O)Nc2ccncc2)cc1,73.3,·,61.6,i,46.3*,28.8,51.7*,10.7,24.0*
O=C(Nc1ccn(Cc2ccccc2F)n1)c1ccc(COc2ccccc2Cl)cc1,102.5,-0.679,64.3,·,46.1*,-2.7,46.4*,6.9,4.8
CCC(=O)Nc1cc2nn(-c3ccc(C)cc3)nc2cc1C,105.2,1.05,36.4,i,82.1*,-5.7,51.3*,14.3*,-106.7
N=c1oc2cc(O)ccc2cc1C(=O)Nc1ccccn1,110.1,-1.7,107.6,i,-2.7,-11.2,·,·,·
COc1ccc(NC(=O)C2=Cc3ccccc3OC2)cc1,80.7,0.0095,53.9,i,58.0*,20.0,23.8,-31.8,-108.7
CN(CCCC(=O)Nc1ccncc1)S(=O)(=O)c1ccc(Cl)cc1,87.8,-1.05,62.1,i,46.8*,13.3,38.5,0.2,20.7*
CC(=O)c1ccc(NC(=O)/C(=C\c2cccs2)NC(=O)c2ccco2)cc1,103.3,-0.086,93.0,i,11.9,-5.5,·,·,·
O=C(OCC(=O)N1CCN(C(=O)c2ccco2)CC1)c1cccc(S(=O)(=O)N2CCc3ccccc32)c1,85.9,-1.28,100.6,i,3.2,14.8,·,·,·
SMILES,STAT1 act,Cl transport mod,STAT3 activator,HSV augment,STAT3 inh-1,STAT1 inh,STAT3 inh-2,NFkB inh STAT3ct,STAT1 inh 2
COc1cccc2c1OC[C@@H](CO)[C@H]2N(C)C(=O)Nc1ccc(Cl)cc1Cl,89.0,-1.5,68.3,·,44.0*,12.2,30.9,3.1,17.2*
CCOC(=O)C1CCCN(C(=O)c2cc3ccccc3oc2=O)C1 (stereo unspecified),103.5,0.319,101.0,i,5.2,-6.0,·,·,·
Cc1nc(SCC(=O)NCCc2ccc(Cl)cc2)nc(C)c1C,104.7,-0.302,99.2,i,3.7,-5.2,·,·,·
COc1ccc(N(CC(=O)Nc2ccc(C)cn2)S(=O)(=O)c2c(C)noc2C)cc1,100.7,·,92.1,i,14.5,-0.8,·,·,·
CN(C)CCCN1C(=O)c2cccc3c([N+](=O)[O-])ccc(c23)C1=O,142.6*,-0.895,108.6,·,-4.9,-48.3,·,·,·
Cc1c(Cl)cnc(NC(=O)COC(=O)c2ccc3ncsc3c2)c1Cl,87.0,0.587,57.9,i,49.8*,14.6,35.0,11.8,7.9
COc1ccc(CNC(=O)c2noc3c2CCCC3)cc1,106.9,·,102.9,i,1.7,-7.6,·,·,·
CC(Oc1ccc(Cl)cc1)C(=O)N/N=C/c1ccsc1 (stereo unspecified),103.2,0.134,109.9,i,-7.7,-3.5,·,·,·
CNC(=O)c1ncoc1-c1ccc(Cl)cc1,·,0.488,·,i,·,·,·,·,·
CN1CCCN(S(=O)(=O)c2cccc(Cl)c2Cl)CC1,102.4,0.639,101.4,i,2.3,-2.9,·,·,·
CN(C)S(=O)(=O)Oc1cccc(C(=O)Nc2ccc(Cl)cc2)c1,109.1,-1.2,47.5,i,70.6*,-10.1,55.6*,-10.7,-49.9
N=c1c2c(n(Cc3ccc(Cl)c(Cl)c3)c3c1CCC3)CCCC2,74.9,·,53.0,i,61.2*,27.5,23.8,8.7,25.4*
